Measurements reported in ChEMBL document CHEMBL4028848, “Discovery of N-{4-[5-(4-Fluorophenyl)-3-methyl-2-methylsulfanyl-3H-imidazol-4-yl]-pyridin-2-yl}-acetamide (CBS-3595), a Dual p38α MAPK/PDE-4 Inhibitor with Activity against TNFα-Related Diseases” (J Med Chem, 2017).
One block for each compound: values may come before it. The source made the active and inactive calls. The calls are words filed in the database; no cut-off is given here.

Legend:
[1] = biological target: Tyrosine-protein kinase Lck (Homo sapiens) (UniProt P06239); assay: Inhibition of Lck (unknown origin) at 10 uM
Sequence of Tyrosine-protein kinase Lck (Homo sapiens) (P06239 2-509 limits assumed): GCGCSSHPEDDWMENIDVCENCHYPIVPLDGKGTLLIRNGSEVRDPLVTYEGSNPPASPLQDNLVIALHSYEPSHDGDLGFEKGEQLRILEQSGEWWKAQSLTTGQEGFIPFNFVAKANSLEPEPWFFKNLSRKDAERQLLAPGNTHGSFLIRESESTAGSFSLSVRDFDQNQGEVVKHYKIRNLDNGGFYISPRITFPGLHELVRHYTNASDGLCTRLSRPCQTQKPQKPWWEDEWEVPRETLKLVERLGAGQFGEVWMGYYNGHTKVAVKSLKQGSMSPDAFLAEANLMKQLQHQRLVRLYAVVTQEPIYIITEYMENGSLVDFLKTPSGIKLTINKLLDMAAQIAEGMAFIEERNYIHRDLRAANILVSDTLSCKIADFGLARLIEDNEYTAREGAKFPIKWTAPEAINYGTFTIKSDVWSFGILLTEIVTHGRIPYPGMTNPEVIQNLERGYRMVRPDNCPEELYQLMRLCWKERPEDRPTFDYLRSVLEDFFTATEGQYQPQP

[2] = Drug level in cynomolgus monkey liver microsomes treated with CBS-3595 at 10 to 100 uM; type: ADME, Macaca fascicularis, microsome
Procedure, shortened: (§1)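 Test compound incubated at 10, 30 and 100 μM with liver microsomes from rat, Cynomolgus monkey or human, and metabolites monitored.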

[3] = biological target: Rho-associated protein kinase 2 (Homo sapiens) (UniProt O75116); assay: Inhibition of ROCK-2 (unknown origin) at 10 uM
Sequence of Rho-associated protein kinase 2 (Homo sapiens) (O75116 whole entry, looked up): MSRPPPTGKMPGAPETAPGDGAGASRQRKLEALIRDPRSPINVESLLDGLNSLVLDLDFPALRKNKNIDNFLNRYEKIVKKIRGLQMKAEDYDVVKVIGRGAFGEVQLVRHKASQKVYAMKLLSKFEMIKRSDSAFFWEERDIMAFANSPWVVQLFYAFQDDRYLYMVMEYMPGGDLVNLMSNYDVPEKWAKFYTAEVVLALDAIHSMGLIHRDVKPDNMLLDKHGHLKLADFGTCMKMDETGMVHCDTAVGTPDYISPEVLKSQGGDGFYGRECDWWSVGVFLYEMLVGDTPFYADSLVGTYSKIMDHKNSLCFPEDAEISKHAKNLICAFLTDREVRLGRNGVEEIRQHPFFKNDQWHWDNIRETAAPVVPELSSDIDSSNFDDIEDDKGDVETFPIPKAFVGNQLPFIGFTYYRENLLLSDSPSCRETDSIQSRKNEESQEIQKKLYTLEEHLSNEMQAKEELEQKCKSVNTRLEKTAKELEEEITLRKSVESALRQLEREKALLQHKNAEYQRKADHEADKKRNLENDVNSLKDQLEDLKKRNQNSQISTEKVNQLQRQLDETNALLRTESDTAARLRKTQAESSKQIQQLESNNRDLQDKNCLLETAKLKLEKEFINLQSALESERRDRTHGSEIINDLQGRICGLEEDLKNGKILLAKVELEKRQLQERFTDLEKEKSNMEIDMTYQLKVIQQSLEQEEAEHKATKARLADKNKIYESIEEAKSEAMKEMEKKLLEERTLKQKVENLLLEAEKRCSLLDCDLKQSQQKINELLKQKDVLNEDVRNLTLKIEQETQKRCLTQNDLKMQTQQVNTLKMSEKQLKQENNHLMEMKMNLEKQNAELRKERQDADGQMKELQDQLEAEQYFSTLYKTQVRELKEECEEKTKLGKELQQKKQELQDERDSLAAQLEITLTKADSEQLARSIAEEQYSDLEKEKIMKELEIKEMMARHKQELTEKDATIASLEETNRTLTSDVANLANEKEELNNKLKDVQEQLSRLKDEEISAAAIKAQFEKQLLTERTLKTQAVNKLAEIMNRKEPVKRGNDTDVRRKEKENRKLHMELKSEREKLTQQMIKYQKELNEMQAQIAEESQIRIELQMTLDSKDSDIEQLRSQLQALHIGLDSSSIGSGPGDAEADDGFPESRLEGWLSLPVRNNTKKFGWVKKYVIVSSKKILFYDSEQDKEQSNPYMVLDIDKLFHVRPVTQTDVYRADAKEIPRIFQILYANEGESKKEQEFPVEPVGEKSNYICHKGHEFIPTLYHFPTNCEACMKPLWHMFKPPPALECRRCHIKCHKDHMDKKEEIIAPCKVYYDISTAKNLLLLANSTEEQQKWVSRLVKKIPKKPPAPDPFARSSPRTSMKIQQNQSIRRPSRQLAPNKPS

[4] = biological target: Mitogen-activated protein kinase 12 (Homo sapiens) (UniProt P53778); assay: Inhibition of p38MAPK gamma (unknown origin) at 10 uM relative to control
Sequence of Mitogen-activated protein kinase 12 (Homo sapiens) (P53778 whole entry): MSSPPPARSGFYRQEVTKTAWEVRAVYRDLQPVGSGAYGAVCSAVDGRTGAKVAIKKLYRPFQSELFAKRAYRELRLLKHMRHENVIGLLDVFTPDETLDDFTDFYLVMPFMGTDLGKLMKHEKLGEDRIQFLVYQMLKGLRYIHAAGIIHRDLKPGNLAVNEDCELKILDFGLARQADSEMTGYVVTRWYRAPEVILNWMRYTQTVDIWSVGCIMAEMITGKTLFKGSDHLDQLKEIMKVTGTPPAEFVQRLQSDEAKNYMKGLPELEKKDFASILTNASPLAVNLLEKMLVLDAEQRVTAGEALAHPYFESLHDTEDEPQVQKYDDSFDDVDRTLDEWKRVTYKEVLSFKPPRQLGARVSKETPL

[5] = system: Canis familiaris; assay: Tmax in Beagle dog assessed as 4-(4-(4-fluorophenyl)-1-methyl-2-(methylsulfinyl)-1H-imidazol-5-yl)pyridin-2-amine level at 40 mg/kg, po by LC-MS/MS analysis; type: ADME, organism-based, Canis lupus familiaris; conditions: in vivo
[6] = system: Rattus norvegicus; assay: Toxicity in Sprague-Dawley rat assessed as piloerection at 2000 mg/kg, po administered via gavage measured on day 1 and 2; type: organism-based; conditions: in vivo
[7] = species on record: Homo sapiens; assay: Inhibition of p70S6K (unknown origin) at 10 uM relative to control
[8] = system: Rattus norvegicus; assay: Toxicity in single po dosed rat assessed as increase in peak inspiratory flow at 100 to 300 mg/kg, po administered as single dose; type: organism-based; conditions: in vivo
[9] = Toxicity in Sprague-Dawley rat administered via oral gavage measured for 14 days; conditions: in vivo
[10] = system: Salmonella typhimurium; assay: Genotoxicity in Salmonella typhimurium in presence of S9 fraction by Ames test; type: toxicity; conditions: salmonella enterica subsp. enterica serovar typhimurium
Procedure, shortened: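 Bacterial reverse mutation (Ames) test in S. typhimurium and E. coli strains, run with and without S9 mix.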

[11] = system: Cynomolgus monkey; assay: Toxicity in cynomolgus monkey assessed as decrease in QT at 6 to 20 mg/kg, po; type: organism-based, Macaca fascicularis; conditions: in vivo
[12] = AUC (infinity) in human at 20 mg, po administered as single dose; type: ADME, organism-based; design: dose 20 mg, time infinity, route oral; conditions: in vivo
Procedure, shortened: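 Placebo-controlled, single-blind, randomized, consecutive-dosing study in healthy subjects given single oral doses, with 10 mg also given fasting and fed in a crossover. Plasma parent and active metabolite were measured predose and from 0.25 to 36 h post dose. PK parameters were derived from individual concentration–time profiles and reported as means.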

[13] = Drug metabolism in human urine assessed as 4-(4-(4-fluorophenyl)-1-methyl-2-(methylsulfinyl)-1H-imidazol-5-yl)pyridin-2-amine formation at 10 to 50 mg, po administered as single dose after 36 hrs; type: ADME, organism-based; conditions: in vivo
Procedure, shortened: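 Healthy subjects, single oral dose. Urine collected at 0–6, 6–12, 12–24 and 24–36 h post dose and analysed for parent and metabolite. Excreted amount expressed relative to administered dose.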

[14] = AUC (0 to t) in female Sprague-Dawley rat at 30 mg/kg, po by LC-MS/MS analysis; type: ADME, organism-based; conditions: in vivo
Procedure, shortened: (§2)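 Rats of each sex received a single oral dose of 30 mg/kg. Plasma concentration–time profiles of parent were determined separately for females and males.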

[15] = biological target: CDK3/Cyclin E (Homo sapiens) (UniProt P24864+Q00526); assay: Inhibition of CDK3/cyclinE (unknown origin) at 10 uM relative to control; type: protein-complex assay
Sequence of CDK3/Cyclin E (Homo sapiens) (P24864 whole entry, looked up): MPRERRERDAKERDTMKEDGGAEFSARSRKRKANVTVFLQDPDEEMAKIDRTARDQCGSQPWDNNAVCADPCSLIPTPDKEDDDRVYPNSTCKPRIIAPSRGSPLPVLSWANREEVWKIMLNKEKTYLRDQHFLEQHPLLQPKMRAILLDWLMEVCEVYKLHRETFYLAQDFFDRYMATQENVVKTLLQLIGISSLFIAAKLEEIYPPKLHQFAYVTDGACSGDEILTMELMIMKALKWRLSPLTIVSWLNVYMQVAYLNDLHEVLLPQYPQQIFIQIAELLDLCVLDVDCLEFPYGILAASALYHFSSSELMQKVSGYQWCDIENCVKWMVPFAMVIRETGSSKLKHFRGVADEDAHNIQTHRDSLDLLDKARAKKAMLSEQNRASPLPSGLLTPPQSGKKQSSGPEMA
Sequence of CDK3/Cyclin E (Homo sapiens) (Q00526 whole entry, looked up): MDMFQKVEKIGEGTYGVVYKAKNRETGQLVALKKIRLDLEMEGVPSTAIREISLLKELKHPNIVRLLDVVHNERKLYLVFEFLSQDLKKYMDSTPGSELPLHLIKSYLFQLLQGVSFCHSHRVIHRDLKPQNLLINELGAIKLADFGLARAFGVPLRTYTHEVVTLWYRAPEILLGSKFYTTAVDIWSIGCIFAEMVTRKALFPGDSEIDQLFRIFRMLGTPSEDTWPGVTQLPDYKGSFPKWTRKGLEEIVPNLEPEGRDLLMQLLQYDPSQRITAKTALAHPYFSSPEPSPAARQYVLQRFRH

[16] = system: Homo sapiens; assay: Toxicity in human assessed as change in body weight at 50 mg, po administered as single dose; type: organism-based; conditions: in vivo
[17] = system: Liver; assay: Drug metabolism in human liver microsomes assessed as N-(4-(4-(4-fluorophenyl)-1-methyl-2-(methylsulfinyl)-1H-imidazol-5-yl)pyridin-2-yl)acetamide formation at 10 to 100 uM; type: ADME, microsome; procedure, shortened: as §1
[18] = system: Liver; assay: Drug metabolism in rat liver microsomes assessed as N-(4-(4-(4-fluorophenyl)-1-methyl-2-(methylsulfinyl)-1H-imidazol-5-yl)pyridin-2-yl)acetamide formation at 10 to 100 uM; type: ADME, microsome; procedure, shortened: as §1
[19] = Half life in Beagle dog at 40 mg/kg, po by LC-MS/MS analysis; type: ADME, organism-based, Canis lupus familiaris; conditions: in vivo
Procedure, shortened: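 Oral single-dose PK; plasma concentrations of parent and metabolite measured. Dogs: blood sampled 0.25 to 24 h after dosing. Humans: healthy subjects, placebo-controlled single-blind randomized consecutive dosing, plasma sampled predose and 0.25–36 h post dose. 10 mg also given fasting and fed in crossover. Parameters derived from individual concentration–time profiles.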

[20] = system: Rattus norvegicus; assay: Antiarthritic activity in Lewis rat assessed as decrease in collagen-induced arthritic score at 25 mg/kg, po bid administered for 10 days; type: functional, organism-based
Procedure, shortened: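 Collagen-induced arthritis in male Lewis rats (5–6 per group). Groups received vehicle, dexamethasone 1 mg/kg, test item 50 mg/kg once daily, or 25 mg/kg twice daily for 10 days. Body weight, arthritic score and paw volume were monitored, and serum COMP was measured at the end.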

[21] = system: Liver; assay: Drug metabolism in rat liver microsomes assessed as 4-(4-(4-fluorophenyl)-1-methyl-2-(methylsulfinyl)-1H-imidazol-5-yl)pyridin-2-amine formation at 10 to 100 uM; type: ADME, microsome; procedure, shortened: as §1
[22] = system: Lymphocyte; assay: Clastogenicity in human lymphocytes in presence of S9 fraction by microneucleus test; type: toxicity, cell-based
Procedure, shortened: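 Cytogenetic clastogenicity assay in cultured human lymphocytes, run with and without S9 mix.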

[23] = system: Cynomolgus monkey; assay: Toxicity in cynomolgus monkey assessed as decrease in PQ at 6 to 20 mg/kg, po; type: organism-based, Macaca fascicularis; conditions: in vivo
[24] = biological target: Tyrosine-protein kinase Lyn (Homo sapiens) (UniProt P07948); assay: Inhibition of Lyn (unknown origin) at 10 uM relative to control
Sequence of Tyrosine-protein kinase Lyn (Homo sapiens) (P07948 2-512 limits assumed): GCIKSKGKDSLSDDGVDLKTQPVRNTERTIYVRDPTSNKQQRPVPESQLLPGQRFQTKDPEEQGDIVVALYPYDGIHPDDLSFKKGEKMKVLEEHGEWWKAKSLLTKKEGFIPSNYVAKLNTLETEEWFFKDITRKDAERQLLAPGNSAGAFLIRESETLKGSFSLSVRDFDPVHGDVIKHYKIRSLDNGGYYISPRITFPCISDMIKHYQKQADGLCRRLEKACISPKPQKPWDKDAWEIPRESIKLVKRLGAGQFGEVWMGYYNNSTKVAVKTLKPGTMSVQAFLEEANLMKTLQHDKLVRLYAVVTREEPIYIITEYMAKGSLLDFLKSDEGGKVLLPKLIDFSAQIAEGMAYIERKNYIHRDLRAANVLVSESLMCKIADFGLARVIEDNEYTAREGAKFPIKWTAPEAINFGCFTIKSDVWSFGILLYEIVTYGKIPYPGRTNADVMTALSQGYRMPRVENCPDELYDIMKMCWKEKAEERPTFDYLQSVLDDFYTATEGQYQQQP

[25] = system: Rattus norvegicus; assay: Toxicity in single po dosed rat assessed as effect on respiratory rate at 30 mg/kg, po administered as single dose; type: organism-based; conditions: in vivo
[26] = system: Mus musculus; assay: Antiarthritic activity in human TNF transgenic mouse model assessed as reduction in paw swelling at 20 to 50 mg/kg/day, po for 10 weeks; type: functional, organism-based
Procedure, shortened: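 Heterozygous human TNF transgenic mice (8 per group) were dosed orally for ten weeks with 20 or 50 mg/kg/day as a methylcellulose suspension, alongside vehicle and infliximab i.p. controls. Joint swelling and grip strength were scored weekly, and hind paws were examined histologically at the end.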

[27] = AUC (0 to infinity) in female Sprague-Dawley rat at 30 mg/kg, po by LC-MS/MS analysis; type: ADME, organism-based; design: dose 30 mg/kg, time infinity, route oral; conditions: in vivo; procedure, shortened: as §2
[28] = Drug metabolism in human primary hepatocytes assessed as CBS-3733 formation at 10 to 100 uM; type: ADME, cell-based, Hepatocyte
[29] = system: Rattus norvegicus; assay: In vivo inhibition of P38 MAPKalpha in Lewis rat assessed as decrease in LPS-stimulated TNFalpha level in serum at 10 mg/kg, po pretreated for 3 hrs followed by LPS addition measured after 1.5 hrs post dose; type: functional, organism-based
Procedure, shortened: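 Lewis rats, n = 8/group: females dosed orally at 10 mg/kg at −1, −3 or −5 h relative to LPS challenge, plus one male group dosed at −1 h. Male and female vehicle controls were given at −1 h. Serum TNFα was measured after LPS and compared with vehicle.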

[30] = system: Bone marrow cell; assay: Clastogenicity in mouse bone marrow cells by microneucleus test; type: toxicity, cell-based
Procedure, shortened: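 In vivo micronucleus test in mouse bone marrow.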

[31] = Drug metabolism in cynomolgus monkey liver microsomes assessed as N-(4-(4-(4-fluorophenyl)-1-methyl-2-(methylsulfinyl)-1H-imidazol-5-yl)pyridin-2-yl)acetamide formation at 10 to 100 uM; type: ADME, Macaca fascicularis, microsome; procedure, shortened: as §1
[32] = biological target: Ephrin type-B receptor 2 (Homo sapiens) (UniProt P29323); assay: Inhibition of EphB2 (unknown origin) at 10 uM relative to control
Sequence of Ephrin type-B receptor 2 (Homo sapiens) (P29323 whole entry): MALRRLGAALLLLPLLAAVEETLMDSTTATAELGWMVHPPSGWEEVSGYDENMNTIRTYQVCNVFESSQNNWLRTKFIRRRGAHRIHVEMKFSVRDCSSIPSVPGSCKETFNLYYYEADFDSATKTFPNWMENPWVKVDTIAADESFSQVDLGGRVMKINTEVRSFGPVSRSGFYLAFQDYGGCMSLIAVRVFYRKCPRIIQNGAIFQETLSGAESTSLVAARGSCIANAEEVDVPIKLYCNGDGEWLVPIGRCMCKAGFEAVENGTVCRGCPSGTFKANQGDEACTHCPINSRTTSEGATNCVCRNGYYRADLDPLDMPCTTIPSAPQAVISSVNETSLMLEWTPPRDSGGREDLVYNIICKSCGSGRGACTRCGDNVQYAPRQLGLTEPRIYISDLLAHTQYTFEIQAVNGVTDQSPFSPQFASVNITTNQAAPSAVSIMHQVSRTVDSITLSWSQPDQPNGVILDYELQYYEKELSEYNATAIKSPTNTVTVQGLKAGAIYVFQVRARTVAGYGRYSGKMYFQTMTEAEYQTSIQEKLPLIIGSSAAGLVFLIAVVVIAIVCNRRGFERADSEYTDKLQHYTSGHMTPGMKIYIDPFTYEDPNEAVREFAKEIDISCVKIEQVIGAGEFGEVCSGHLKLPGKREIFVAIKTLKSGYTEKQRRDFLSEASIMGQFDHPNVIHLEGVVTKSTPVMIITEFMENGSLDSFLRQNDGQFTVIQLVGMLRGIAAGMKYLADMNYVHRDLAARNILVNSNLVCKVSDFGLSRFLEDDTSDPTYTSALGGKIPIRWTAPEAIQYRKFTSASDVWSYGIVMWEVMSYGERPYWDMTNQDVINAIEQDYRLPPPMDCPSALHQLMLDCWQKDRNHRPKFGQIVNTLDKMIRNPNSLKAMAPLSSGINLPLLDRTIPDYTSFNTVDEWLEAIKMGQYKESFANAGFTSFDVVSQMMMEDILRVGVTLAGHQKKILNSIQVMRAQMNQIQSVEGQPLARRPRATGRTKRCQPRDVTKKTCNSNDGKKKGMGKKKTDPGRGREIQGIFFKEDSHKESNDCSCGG

- inhibition [1]: inactive
- Drug metabolism [2]: Metabolite_Detected
- inhibition [3]: inactive
- inhibition [4]: inactive
- Tmax [5]: 4 h
SMILES: Cn1c([S+](C)[O-])nc(-c2ccc(F)cc2)c1-c1ccnc(N)c1 (configuration not stated)

SMILES: CC(=O)Nc1cc(-c2c(-c3ccc(F)cc3)nc([S+](C)[O-])n2C)ccn1 (configuration not stated)
- Activity [6]: Toxic
- inhibition [7]: 32%
- Activity [8]: Toxic
- MTD at 336 h [9]: 150 mg/kg
- Activity [10]: Non-Toxic
- Activity [11]: Toxic
- AUC(0-inf) [12]: 2.24 µM·h
- Drug excretion [13]: 6 %ID
- AUC(0-t) [14]: 40.9 µM·h
- inhibition [15]: 55%
- Activity [16]: Non-Toxic
- Drug metabolism [17]: Metabolite_Detected
- Drug metabolism [18]: Metabolite_Detected
- half-life [19]: 468 min
- Activity [20]: Active
- Drug metabolism [21]: Metabolite_Detected
- Activity [22]: Non-Toxic
- Activity [23]: Toxic
- inhibition [24]: 31%
- Activity [25]: Non-Toxic
- Activity [26]: Active
- AUC(0-inf) [27]: 40.9 µM·h
- Drug metabolism [28]: Metabolite_Detected
- inhibition [29]: Active
- Activity [30]: Non-Toxic
- Drug metabolism [31]: Metabolite_Detected
- inhibition [32]: 60%
